Tested on: HEK-293T
Test: Multiplex assay against HEK293T;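 as to Population Tubulin-Different-Phenotype (%): share of the cells with healthy nuclei that show this phenotype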
Format: toxicity, cell-based
Conditions: human
Summary of the method: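 Live cells were stained at seeding with Hoechst33342, BioTracker Green Microtubule Cytoskeleton Dye, MitoTracker Red and Annexin V Alexa Fluor 680, then imaged on a CQ1 microscope at 37°C and 5% CO2 after compound addition. CellPathfinder machine-learning gating split cells into Hoechst high-intensity objects or normal cells. Normal cells were split into healthy, pyknosed or fragmented nuclei, and pyknosed cells into mitotic or apoptotic. Tubulin, mitochondrial-mass and membrane-permeability phenotypes are per cents of healthy-nucleus cells.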

[1] = 12 h, 1 µM, compound concentration 1 uM, replicate 1
[2] = 12 h, 1 µM, compound concentration 1 uM, replicate 2
[3] = 12 h, 10 µM, compound concentration 10 uM, replicate 1
[4] = 12 h, 10 µM, compound concentration 10 uM, replicate 2
[5] = 24 h, 1 µM, compound concentration 1 uM, replicate 1
[6] = 24 h, 1 µM, compound concentration 1 uM, replicate 2
[7] = 24 h, 10 µM, compound concentration 10 uM, replicate 1
[8] = 24 h, 10 µM, compound concentration 10 uM, replicate 2
[9] = 48 h, 1 µM, compound concentration 1 uM, replicate 1
[10] = 48 h, 1 µM, compound concentration 1 uM, replicate 2
[11] = 48 h, 10 µM, compound concentration 10 uM, replicate 1
[12] = 48 h, 10 µM, compound concentration 10 uM, replicate 2

OC1(c2ccc(Cl)cc2)CCN(Cc2c[nH]c3ccccc23)CC1
Population Apoptotic (%) [1]: 51%
Population Fragmented Nuclei (%) [1]: 20%
Population Healthy Nuclei (%) [1]: 14%
Population Hoechst High Intensity Objects (%) [1]: 15%
Population Membrane Permeable-Phenotype (%) [1]: 4%
Population Mitochondria Different-Phenotype (%) [1]: 63%
Population Mitotic Cells (%) [1]: 48%
Population Normal (%) [1]: 84%
Population Pyknosed Nuclei (%) [1]: 65%
Population Tubulin-Different-Phenotype (%) [1]: 45%
Total Cell Count [1]: 177
Population Apoptotic (%) [2]: 18%
Population Fragmented Nuclei (%) [2]: 6%
Population Healthy Nuclei (%) [2]: 29%
Population Hoechst High Intensity Objects (%) [2]: 6%
Population Membrane Permeable-Phenotype (%) [2]: 7%
Population Mitochondria Different-Phenotype (%) [2]: 34%
Population Mitotic Cells (%) [2]: 81%
Population Normal (%) [2]: 93%
Population Pyknosed Nuclei (%) [2]: 63%
Population Tubulin-Different-Phenotype (%) [2]: 42%
Total Cell Count [2]: 136
Population Apoptotic (%) [3]: 70%
Population Fragmented Nuclei (%) [3]: 11%
Population Healthy Nuclei (%) [3]: 11%
Population Hoechst High Intensity Objects (%) [3]: 15%
Population Membrane Permeable-Phenotype (%) [3]: 7%
Population Mitochondria Different-Phenotype (%) [3]: 100%
Population Mitotic Cells (%) [3]: 29%
Population Normal (%) [3]: 84%
Population Pyknosed Nuclei (%) [3]: 77%
Population Tubulin-Different-Phenotype (%) [3]: 92%
Total Cell Count [3]: 275
Population Apoptotic (%) [4]: 63%
Population Fragmented Nuclei (%) [4]: 5%
Population Healthy Nuclei (%) [4]: 14%
Population Hoechst High Intensity Objects (%) [4]: 9%
Population Membrane Permeable-Phenotype (%) [4]: 17%
Population Mitochondria Different-Phenotype (%) [4]: 89%
Population Mitotic Cells (%) [4]: 36%
Population Normal (%) [4]: 90%
Population Pyknosed Nuclei (%) [4]: 80%
Population Tubulin-Different-Phenotype (%) [4]: 86%
Total Cell Count [4]: 223
Population Apoptotic (%) [5]: 50%
Population Fragmented Nuclei (%) [5]: 22%
Population Healthy Nuclei (%) [5]: 30%
Population Hoechst High Intensity Objects (%) [5]: 16%
Population Membrane Permeable-Phenotype (%) [5]: 3%
Population Mitochondria Different-Phenotype (%) [5]: 70%
Population Mitotic Cells (%) [5]: 49%
Population Normal (%) [5]: 83%
Population Pyknosed Nuclei (%) [5]: 46%
Population Tubulin-Different-Phenotype (%) [5]: 42%
Total Cell Count [5]: 210
Population Apoptotic (%) [6]: 27%
Population Fragmented Nuclei (%) [6]: 6%
Population Healthy Nuclei (%) [6]: 52%
Population Hoechst High Intensity Objects (%) [6]: 5%
Population Membrane Permeable-Phenotype (%) [6]: 8%
Population Mitochondria Different-Phenotype (%) [6]: 30%
Population Mitotic Cells (%) [6]: 72%
Population Normal (%) [6]: 94%
Population Pyknosed Nuclei (%) [6]: 40%
Population Tubulin-Different-Phenotype (%) [6]: 50%
Total Cell Count [6]: 171
Population Apoptotic (%) [7]: 76%
Population Fragmented Nuclei (%) [7]: 14%
Population Healthy Nuclei (%) [7]: 3%
Population Hoechst High Intensity Objects (%) [7]: 16%
Population Membrane Permeable-Phenotype (%) [7]: 0%
Population Mitochondria Different-Phenotype (%) [7]: 100%
Population Mitotic Cells (%) [7]: 23%
Population Normal (%) [7]: 83%
Population Pyknosed Nuclei (%) [7]: 81%
Population Tubulin-Different-Phenotype (%) [7]: 100%
Total Cell Count [7]: 282
Population Apoptotic (%) [8]: 89%
Population Fragmented Nuclei (%) [8]: 5%
Population Healthy Nuclei (%) [8]: 8%
Population Hoechst High Intensity Objects (%) [8]: 8%
Population Membrane Permeable-Phenotype (%) [8]: 15%
Population Mitochondria Different-Phenotype (%) [8]: 73%
Population Mitotic Cells (%) [8]: 10%
Population Normal (%) [8]: 91%
Population Pyknosed Nuclei (%) [8]: 85%
Population Tubulin-Different-Phenotype (%) [8]: 84%
Total Cell Count [8]: 238
Population Apoptotic (%) [9]: 58%
Population Fragmented Nuclei (%) [9]: 19%
Population Healthy Nuclei (%) [9]: 53%
Population Hoechst High Intensity Objects (%) [9]: 13%
Population Mitochondria Different-Phenotype (%) [9]: 41%
Population Mitotic Cells (%) [9]: 41%
Population Normal (%) [9]: 86%
Population Pyknosed Nuclei (%) [9]: 26%
Population Tubulin-Different-Phenotype (%) [9]: 31%
Total Cell Count [9]: 247
Population Apoptotic (%) [10]: 7%
Population Fragmented Nuclei (%) [10]: 7%
Population Healthy Nuclei (%) [10]: 70%
Population Hoechst High Intensity Objects (%) [10]: 2%
Population Membrane Permeable-Phenotype (%) [10]: 6%
Population Mitochondria Different-Phenotype (%) [10]: 15%
Population Mitotic Cells (%) [10]: 92%
Population Normal (%) [10]: 97%
Population Pyknosed Nuclei (%) [10]: 22%
Population Tubulin-Different-Phenotype (%) [10]: 39%
Total Cell Count [10]: 264
Population Apoptotic (%) [11]: 71%
Population Fragmented Nuclei (%) [11]: 22%
Population Healthy Nuclei (%) [11]: 0%
Population Hoechst High Intensity Objects (%) [11]: 18%
Population Membrane Permeable-Phenotype (%) [11]: 0%
Population Mitochondria Different-Phenotype (%) [11]: 100%
Population Mitotic Cells (%) [11]: 28%
Population Normal (%) [11]: 81%
Population Pyknosed Nuclei (%) [11]: 77%
Population Tubulin-Different-Phenotype (%) [11]: 100%
Total Cell Count [11]: 295
Population Apoptotic (%) [12]: 89%
Population Fragmented Nuclei (%) [12]: 19%
Population Healthy Nuclei (%) [12]: 19%
Population Hoechst High Intensity Objects (%) [12]: 4%
Population Membrane Permeable-Phenotype (%) [12]: 4%
Population Mitochondria Different-Phenotype (%) [12]: 71%
Population Mitotic Cells (%) [12]: 10%
Population Normal (%) [12]: 95%
Population Pyknosed Nuclei (%) [12]: 60%
Population Tubulin-Different-Phenotype (%) [12]: 95%
Total Cell Count [12]: 224

CN1CCN(c2ccc(OC(F)(F)F)c(Nc3ncc4c(n3)-c3c(c(C(N)=O)nn3CCO)CC4)c2)CC1 [ONVANSERTIB]
Population Apoptotic (%) [1]: 68%
Population Fragmented Nuclei (%) [1]: 13%
Population Healthy Nuclei (%) [1]: 36%
Population Hoechst High Intensity Objects (%) [1]: 16%
Population Membrane Permeable-Phenotype (%) [1]: 6%
Population Mitochondria Different-Phenotype (%) [1]: 83%
Population Mitotic Cells (%) [1]: 31%
Population Normal (%) [1]: 83%
Population Pyknosed Nuclei (%) [1]: 50%
Population Tubulin-Different-Phenotype (%) [1]: 39%
Total Cell Count [1]: 216
Population Apoptotic (%) [2]: 21%
Population Fragmented Nuclei (%) [2]: 11%
Population Healthy Nuclei (%) [2]: 23%
Population Hoechst High Intensity Objects (%) [2]: 5%
Population Membrane Permeable-Phenotype (%) [2]: 0%
Population Mitochondria Different-Phenotype (%) [2]: 32%
Population Mitotic Cells (%) [2]: 78%
Population Normal (%) [2]: 94%
Population Pyknosed Nuclei (%) [2]: 65%
Population Tubulin-Different-Phenotype (%) [2]: 24%
Total Cell Count [2]: 113
Population Apoptotic (%) [3]: 67%
Population Fragmented Nuclei (%) [3]: 8%
Population Healthy Nuclei (%) [3]: 41%
Population Hoechst High Intensity Objects (%) [3]: 12%
Population Mitochondria Different-Phenotype (%) [3]: 98%
Population Mitotic Cells (%) [3]: 32%
Population Normal (%) [3]: 87%
Population Pyknosed Nuclei (%) [3]: 49%
Population Tubulin-Different-Phenotype (%) [3]: 96%
Total Cell Count [3]: 269
Population Apoptotic (%) [4]: 31%
Population Fragmented Nuclei (%) [4]: 5%
Population Healthy Nuclei (%) [4]: 30%
Population Hoechst High Intensity Objects (%) [4]: 2%
Population Membrane Permeable-Phenotype (%) [4]: 1%
Population Mitochondria Different-Phenotype (%) [4]: 82%
Population Mitotic Cells (%) [4]: 68%
Population Normal (%) [4]: 97%
Population Pyknosed Nuclei (%) [4]: 64%
Population Tubulin-Different-Phenotype (%) [4]: 81%
Total Cell Count [4]: 234
Population Apoptotic (%) [5]: 60%
Population Fragmented Nuclei (%) [5]: 16%
Population Healthy Nuclei (%) [5]: 23%
Population Hoechst High Intensity Objects (%) [5]: 14%
Population Membrane Permeable-Phenotype (%) [5]: 9%
Population Mitochondria Different-Phenotype (%) [5]: 83%
Population Mitotic Cells (%) [5]: 39%
Population Normal (%) [5]: 85%
Population Pyknosed Nuclei (%) [5]: 60%
Population Tubulin-Different-Phenotype (%) [5]: 67%
Total Cell Count [5]: 211
Population Apoptotic (%) [6]: 15%
Population Fragmented Nuclei (%) [6]: 11%
Population Healthy Nuclei (%) [6]: 26%
Population Hoechst High Intensity Objects (%) [6]: 9%
Population Membrane Permeable-Phenotype (%) [6]: 0%
Population Mitochondria Different-Phenotype (%) [6]: 68%
Population Mitotic Cells (%) [6]: 84%
Population Normal (%) [6]: 90%
Population Pyknosed Nuclei (%) [6]: 62%
Population Tubulin-Different-Phenotype (%) [6]: 62%
Total Cell Count [6]: 122
Population Apoptotic (%) [7]: 55%
Population Fragmented Nuclei (%) [7]: 7%
Population Healthy Nuclei (%) [7]: 41%
Population Hoechst High Intensity Objects (%) [7]: 15%
Population Membrane Permeable-Phenotype (%) [7]: 2%
Population Mitochondria Different-Phenotype (%) [7]: 95%
Population Mitotic Cells (%) [7]: 44%
Population Normal (%) [7]: 84%
Population Pyknosed Nuclei (%) [7]: 50%
Population Tubulin-Different-Phenotype (%) [7]: 90%
Total Cell Count [7]: 303
Population Apoptotic (%) [8]: 42%
Population Fragmented Nuclei (%) [8]: 5%
Population Healthy Nuclei (%) [8]: 39%
Population Hoechst High Intensity Objects (%) [8]: 4%
Population Membrane Permeable-Phenotype (%) [8]: 4%
Population Mitochondria Different-Phenotype (%) [8]: 83%
Population Mitotic Cells (%) [8]: 57%
Population Normal (%) [8]: 95%
Population Pyknosed Nuclei (%) [8]: 54%
Population Tubulin-Different-Phenotype (%) [8]: 83%
Total Cell Count [8]: 256
Population Apoptotic (%) [9]: 57%
Population Fragmented Nuclei (%) [9]: 20%
Population Healthy Nuclei (%) [9]: 18%
Population Hoechst High Intensity Objects (%) [9]: 20%
Population Membrane Permeable-Phenotype (%) [9]: 0%
Population Mitochondria Different-Phenotype (%) [9]: 59%
Population Mitotic Cells (%) [9]: 42%
Population Normal (%) [9]: 79%
Population Pyknosed Nuclei (%) [9]: 60%
Population Tubulin-Different-Phenotype (%) [9]: 43%
Total Cell Count [9]: 213
Population Apoptotic (%) [10]: 36%
Population Fragmented Nuclei (%) [10]: 12%
Population Healthy Nuclei (%) [10]: 45%
Population Hoechst High Intensity Objects (%) [10]: 8%
Population Membrane Permeable-Phenotype (%) [10]: 6%
Population Mitochondria Different-Phenotype (%) [10]: 30%
Population Mitotic Cells (%) [10]: 63%
Population Normal (%) [10]: 91%
Population Pyknosed Nuclei (%) [10]: 42%
Population Tubulin-Different-Phenotype (%) [10]: 59%
Total Cell Count [10]: 118
Population Apoptotic (%) [11]: 64%
Population Fragmented Nuclei (%) [11]: 14%
Population Healthy Nuclei (%) [11]: 29%
Population Hoechst High Intensity Objects (%) [11]: 14%
Population Membrane Permeable-Phenotype (%) [11]: 2%
Population Mitochondria Different-Phenotype (%) [11]: 95%
Population Mitotic Cells (%) [11]: 35%
Population Normal (%) [11]: 85%
Population Pyknosed Nuclei (%) [11]: 55%
Population Tubulin-Different-Phenotype (%) [11]: 89%
Total Cell Count [11]: 267
Population Apoptotic (%) [12]: 51%
Population Fragmented Nuclei (%) [12]: 6%
Population Healthy Nuclei (%) [12]: 42%
Population Hoechst High Intensity Objects (%) [12]: 6%
Population Mitochondria Different-Phenotype (%) [12]: 78%
Population Mitotic Cells (%) [12]: 48%
Population Normal (%) [12]: 93%
Population Pyknosed Nuclei (%) [12]: 51%
Population Tubulin-Different-Phenotype (%) [12]: 84%
Total Cell Count [12]: 246

From ChEMBL document CHEMBL4689842, “EUbOPEN Chemogenomics Library wave 1” (2021)
